How the values were obtained:
mouse rotarod assay = assay: mouse rotarod assay; type: in vivo; conditions: dose of 200 mg/kg
mouse formalin model = mouse formalin model of acute and persistent pain; type: in vivo; conditions: 200 mg/kg i.p., positive control
Method in brief: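 Mouse formalin model: test compounds given s.c. (10, 30, 60 mg/kg) or i.p. (30 mg/kg) to maximise exposure. The positive control was a reference analgesic at 200 mg/kg i.p. Formalin-induced flinches were counted over 65 min. Plasma and brain levels were sampled at study end (~90 min post-dose), and free plasma level was estimated from plasma protein binding.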

In the case of `NCC1(CC(=O)O)CCCCC1` [Gabapentin], the behavioral side effects (mouse rotarod assay) is reported as “behavioral side effects (i.e., sedation)” and the “efficacy in the formalin model (number of flinches)” value (mouse formalin model) is reported as “Efficacy was seen”.

From paper PMC10238246 (Medicinal Chemistry Research, 2023)
